An excerpt weighted towards active compounds, which were near 2.3% of everything screened.
TPT1 inh = C. albicans TPT1 enzyme inhibition; inhibition, % at 5 µM; recombinant caTPT1, FP RNA substrate dephosphorylation; 300,000 tested, 0.81% active; AID 1962;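 active = inhibition above the mean of all tested compounds plus 3 SD, set per screening campaign, cut at about 24% in these data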
CSN deneddyl inh = blocks human CSN-mediated cullin deneddylation | 360,000 tested, 0.38% active | inhibition, % at 12.5 µM | Purified CSN, SCF-Nedd8-OG deneddylation, fluorescence polarization | AID 651999;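 active = pattern-corrected inhibition above about 35%, with an unprinted fluorescence ratio check between 0.5 and 1.5, limit read from the data, passing the limit was not always enough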
Target sequence (Q92905 whole entry, looked up, one chain of several): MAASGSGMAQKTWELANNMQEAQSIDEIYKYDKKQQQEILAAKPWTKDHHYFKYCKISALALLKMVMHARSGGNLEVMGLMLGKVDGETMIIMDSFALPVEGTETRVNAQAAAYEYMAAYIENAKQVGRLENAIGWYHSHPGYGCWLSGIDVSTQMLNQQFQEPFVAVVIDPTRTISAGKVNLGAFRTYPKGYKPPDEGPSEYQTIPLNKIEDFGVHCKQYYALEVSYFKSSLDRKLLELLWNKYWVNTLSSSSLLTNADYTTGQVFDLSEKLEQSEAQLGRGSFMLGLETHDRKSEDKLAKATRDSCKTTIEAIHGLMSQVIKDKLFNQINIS
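Detection – fluorescence polarization · System – HEK293T-derived human Csn5 enzyme · Controls – substrate-only high control, full reaction low control · Timing – 90 min, room temperature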
Rpn11 inh = inhibitors of human proteasome Rpn11. O00487. human 26S proteasome, Ub4-pepOG fluorescence polarization; 20S core pre-blocked with epoxomicin. inhibition, % at 20 µM. 360,000 tested, 0.59% active. AID 588493;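 active = inhibition at 20 µM, scaled to each plate's controls, above about 33%, limit read from the data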
Target sequence (O00487 whole entry, looked up): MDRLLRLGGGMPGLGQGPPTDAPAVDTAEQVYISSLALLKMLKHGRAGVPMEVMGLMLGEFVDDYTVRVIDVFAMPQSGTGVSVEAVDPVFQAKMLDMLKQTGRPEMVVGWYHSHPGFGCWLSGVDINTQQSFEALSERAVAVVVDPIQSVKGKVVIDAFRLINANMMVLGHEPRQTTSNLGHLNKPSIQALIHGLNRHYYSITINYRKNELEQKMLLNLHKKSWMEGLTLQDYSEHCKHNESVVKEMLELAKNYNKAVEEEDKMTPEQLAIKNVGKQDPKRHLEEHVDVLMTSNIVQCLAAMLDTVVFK
Myeloid diff 2 = compounds promoting myeloid differentiation | ER-HoxA9 myeloid progenitors, lysozyme-GFP differentiation, flow cytometry | calls only at 10 µM | 360,000 tested, 1% active;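 active = normalized GFP-positive differentiation at or above the plate's own cutoff, the solvent-only control mean plus 3 SD; inconclusive = no clear call, values can overlap the other calls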;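 also: cells exposed to compound for four days before flow analysis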
HNF4A DNA FP = change in binding of human HNF4 alpha to DNA; P41235; HNF4a-FITC DNA binding, fluorescence polarization, 1 h; activity change, % at 10 µM; 360,000 tested, 0.3% active; AID 1224865; in the data active = activity change above about 30%, passing the limit was not always enough
caTPT1 confirm = confirmation of Candida albicans TPT1 inhibitors. shares compounds with TPT1 inh. recombinant caTPT1, fluorescence polarization, RNase T1 coupled. inhibition, % at 5 µM. 2,400 tested, 74% active;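 active = inhibition above the primary screen limit, the mean inhibition of all tested compounds plus 3 SD, cut at about 25% in these data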
RNase T1 counter = blocks Aspergillus oryzae RNase T1, a TPT1 counter-screen; RNase T1 cleavage, fluorescence polarization, 1536-well; shares compounds with TPT1 inh; inhibition, % at 5 µM; 2,400 tested, 83% active;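 active = inhibition above the solvent-only control well mean plus 3 SD, limit set per screening run, cut at about 23% in these data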;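 also: inhibitors block cleavage so intact labeled substrate keeps polarization high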
Of the large screens only hits and unclear results are named; the others gave an inactive call (follow-up assays come after a bar, where shown).

CCCCN1C(=O)/C(=C/c2ccc(N3CCCCCC3)cc2)C(=O)NC1=S	TPT1 inh 36 (no result: CSN deneddyl inh, Rpn11 inh, Myeloid diff 2, HNF4A DNA FP) | caTPT1 confirm 33 | RNase T1 counter 43
CCOc1ccccc1-n1c(O)c(C=Nc2c(C)n(C)n(-c3ccccc3)c2=O)c(=O)[nH]c1=O	none
CN1C(=O)C(=Cc2ccc(N3CCOCC3)o2)C(=O)N(C)C1=S	TPT1 inh 57, HNF4A DNA FP 87 (not shown: Rpn11 inh) | caTPT1 confirm 114 | RNase T1 counter 118
Cc1cccc(N2C(=O)NC(=O)/C(=C/c3ccc([N+](=O)[O-])o3)C2=O)c1	TPT1 inh 28 (no result: CSN deneddyl inh, Rpn11 inh, Myeloid diff 2, HNF4A DNA FP) | caTPT1 confirm inactive | RNase T1 counter inactive
C/C(=N\N1CCCCC1c1cccnc1)c1c(O)n(C2CCCCC2)c(=S)[nH]c1=O (configuration not stated)	TPT1 inh 82, HNF4A DNA FP 61 (not shown: Rpn11 inh) | caTPT1 confirm 123 | RNase T1 counter 133
O=C1NC(=O)C(CCc2ccncc2)(Cc2ccc([N+](=O)[O-])cc2)C(=O)N1	TPT1 inh 28 | caTPT1 confirm inactive | RNase T1 counter inactive
CCC(C)(O)C(=O)OC1C(=O)OC2CC3C(C)=CC(O)C(O)C3(C)C3C4(O)OCC23C1C(C)C4O (configuration not stated)	none (no result: TPT1 inh)
CCCCn1c(O)c(/C=N/NC(=O)c2ccncc2)c(=O)[nH]c1=S	TPT1 inh 30, HNF4A DNA FP 48 (not shown: Rpn11 inh) | caTPT1 confirm inactive | RNase T1 counter 29
CCN(CCO)c1ccc(N=Cc2c(O)n(C)c(=S)[nH]c2=O)cc1	TPT1 inh 57 (not shown: Rpn11 inh) | caTPT1 confirm 86 | RNase T1 counter 94
COc1cc(N2CCOCC2)ccc1/C=C1\C(=O)NC(=O)N(Cc2ccc3c(c2)OCO3)C1=O	TPT1 inh 27 | caTPT1 confirm 46 | RNase T1 counter 65
COC(=O)C1(F)C(=O)NC(=O)NC1O (configuration not stated)	Myeloid diff 2 inconclusive (no result: TPT1 inh, Rpn11 inh)
COc1ccc(CN2C(=O)CC(=O)NC2=O)cc1	TPT1 inh 24 | caTPT1 confirm inactive | RNase T1 counter 24
c1ccc(CCN2CCCCC2)nc1	none (no result: TPT1 inh)
CN1C(=O)/C(=C/c2ccc(N3CCCCCC3)o2)C(=O)NC1=S	TPT1 inh 167 (not shown: Rpn11 inh) | caTPT1 confirm 145 | RNase T1 counter 138
O=C(/C=C/c1c[nH]c2ccccc12)c1c(O)n(CCc2ccccc2)c(=O)[nH]c1=O	TPT1 inh 169, Myeloid diff 2 active (not shown: Rpn11 inh) | caTPT1 confirm 177 | RNase T1 counter 162
CCCCCn1c(NC(=O)c2ccco2)c(C(=O)OCC)c2nc3ccccc3nc21	TPT1 inh 36, Myeloid diff 2 inconclusive | caTPT1 confirm 31 | RNase T1 counter 43
CCN(CC)c1ccc(/C=N/c2sc3c(c2C#N)C2CCN3CC2)c(O)c1	TPT1 inh 161, Myeloid diff 2 inconclusive (not shown: Rpn11 inh) | caTPT1 confirm 146 | RNase T1 counter 133
O=C1NC(=O)C(=Cc2ccc(N3CCOCC3)cc2)C(=O)N1	none
CCC(=O)OC1CCC2C3CCC4CC(=O)C=CC4(C)C3CCC12C (configuration not stated)	none (no result: TPT1 inh)
CCCCn1c(O)c(/C=N/N2CCCCC2c2cccnc2)c(=O)[nH]c1=S (configuration not stated)	none
COc1cc2cc(C(=O)N3CC(COS(C)(=O)=O)c4ccc(O)cc43)[nH]c2c(OC)c1OC (configuration not stated)	none (no result: TPT1 inh, Myeloid diff 2)
O=C(c1ccc2c(c1)N(Cc1ccccc1)CCS2)N1CCC2(CC1)OCCO2	none
C[C@@]12CC[C@@H](c3cc4c(cc3C1)OCO4)N2c1ccccc1	none (no result: TPT1 inh, Rpn11 inh)
CCOc1ccc(N2C(=O)NC(=O)/C(=C\c3ccc(N4CCCCC4)o3)C2=O)cc1	TPT1 inh 138 (not shown: Rpn11 inh) | caTPT1 confirm 149 | RNase T1 counter 146
O=C(Cn1cc(C=C2C(=O)NC(=O)NC2=O)c2ccccc21)NCC1CCCO1 (configuration not stated)	none
Cc1ccc([C@@H]2C[C@H]3[C@@H](CN2S(=O)(=O)c2ccc(Cl)cc2)C(=O)C[C@@H](c2ccccc2F)N3S(=O)(=O)c2ccc(C)cc2)cc1	none (no result: TPT1 inh)
Cc1ccc(C)c(Cn2c(C(=O)O)c(C=O)c3ccccc32)c1	TPT1 inh 124 (not shown: Rpn11 inh) | caTPT1 confirm 143 | RNase T1 counter 137
O=C1Nc2cc(C(=O)N3CCC4(CC3)OCCO4)ccc2NC1CSCc1cccc(F)c1 (configuration not stated)	TPT1 inh 61 (no result: CSN deneddyl inh, Rpn11 inh, Myeloid diff 2, HNF4A DNA FP) | caTPT1 confirm 96 | RNase T1 counter 101
Cc1ccc(-n2c(O)c(/C=N/NC(=O)c3ccncc3)c(=O)[nH]c2=O)cc1	TPT1 inh 30 | caTPT1 confirm 47 | RNase T1 counter 56
Cn1c(O)c(/C=C/C=Nc2ccccc2)c(=O)n(C)c1=O	TPT1 inh 104, CSN deneddyl inh 56, HNF4A DNA FP 86 (not shown: Rpn11 inh) | caTPT1 confirm 111 | RNase T1 counter 118
COc1ccc2[nH]c3c(c2c1)CCN=C3C	TPT1 inh 33 | caTPT1 confirm inactive | RNase T1 counter inactive
Cc1cc(NC(=O)COC(=O)c2c(C)nn(Cc3ccccc3)c2C)no1	none
COc1ccc(OC)c(N2C(=O)/C(=C/c3ccco3)C(=O)NC2=S)c1	TPT1 inh 68 (no result: CSN deneddyl inh, Rpn11 inh, Myeloid diff 2, HNF4A DNA FP) | caTPT1 confirm 55 | RNase T1 counter 27
COC1CC2C=C(C)C=CC=CC(=O)NC(c3ccccc3)CC=CCCC(O)CC(=O)C2=C1O (configuration not stated)	none (no result: TPT1 inh, Myeloid diff 2)
CN(C)/C=C1/C(=O)NC(=O)N(CCNc2ncc(C(F)(F)F)cc2Cl)C1=O	TPT1 inh 29 | caTPT1 confirm inactive | RNase T1 counter 34
Nc1c(C(=O)NCC2CCCO2)c2nc3ccccc3nc2n1Cc1ccco1 (configuration not stated)	none
CCN(CC)c1ccc(N=Cc2c(O)n(CCc3ccc(OC)c(OC)c3)c(=O)[nH]c2=O)cc1	TPT1 inh 43 (not shown: Rpn11 inh) | caTPT1 confirm 80 | RNase T1 counter 93
O=P1(NCCCl)OCCC(OO)N1CCCl (configuration not stated)	none (no result: TPT1 inh, Rpn11 inh)
NC(Cc1ccc(F)cc1)c1csc(Nc2ncccn2)n1 (configuration not stated)	Myeloid diff 2 inconclusive (no result: TPT1 inh)
C1CN(P2(N3CC3)=NP(N3CC3)(N3CC3)=NP(N3CC3)(N3CC3)=N2)CCO1 (configuration not stated)	none (no result: TPT1 inh)
Cc1c(CCC(=O)N2C[C@H]3C[C@@H](C2)c2cccc(=O)n2C3)c(=O)oc2c(C)c(O)ccc12	none (no result: TPT1 inh)
O=c1[nH]c(O)c(/C=C2/C=CC(c3cc(Cl)ccc3Cl)=N2)c(=O)[nH]1	TPT1 inh 93, Myeloid diff 2 active | caTPT1 confirm 108 | RNase T1 counter 103
CN1CCN(CCOC2c3ccccc3CSc3ccc(Cl)cc32)CC1 (configuration not stated)	TPT1 inh 55 | caTPT1 confirm inactive | RNase T1 counter inactive
Cn1c(O)c(/C=N/NC(=O)c2ccncc2)c(=O)[nH]c1=S	none
CC1=Nc2ccccc2/C1=C/c1c(O)[nH]c(=O)[nH]c1=O	none

Source: PubChem BioAssay (several laboratories)
